According to ChEMBL document CHEMBL4354866, “TREK Channel Family Activator with a Well-Defined Structure-Activation Relationship for Pain and Neurogenic Inflammation” (J Med Chem, 2020):
Positions count from the first letter of the chain named. Activity calls are given as the source filed them.

Key:
[1] = biological target: T1, Potassium channel subfamily K member 2 (Rattus norvegicus) (UniProt Q920B6); test: Activation of TREK in depolarized Sprague-Dawley rat DRG neurons assessed as reversal potential of K+ current at 10 uM by whole cell voltage clamp electrophysiological analysis
T1 sequence (whole entry): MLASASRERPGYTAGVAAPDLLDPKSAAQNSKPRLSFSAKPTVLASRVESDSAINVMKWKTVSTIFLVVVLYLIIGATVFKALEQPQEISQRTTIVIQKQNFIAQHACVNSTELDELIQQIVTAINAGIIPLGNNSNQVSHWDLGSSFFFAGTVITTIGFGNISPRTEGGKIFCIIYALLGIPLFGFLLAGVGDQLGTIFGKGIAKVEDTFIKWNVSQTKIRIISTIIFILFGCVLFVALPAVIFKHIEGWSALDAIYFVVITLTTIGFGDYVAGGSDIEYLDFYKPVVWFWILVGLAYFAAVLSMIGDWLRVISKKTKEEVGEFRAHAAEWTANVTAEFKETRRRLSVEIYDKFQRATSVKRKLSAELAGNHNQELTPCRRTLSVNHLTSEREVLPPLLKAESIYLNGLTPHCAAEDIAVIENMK
Outline: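 Rat DRG neurons, whole-cell voltage clamp in 3 mM external K⁺. Voltage ramps -20 to -120 mV before and during 10 μM compound. The compound-sensitive current was obtained by subtraction, and its reversal potential was read where it could be resolved (4 cells).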

Mus musculus [2] = test: Analgesic activity in ip dosed mouse assessed as increase in tail flick latency time measured up to 120 mins at 52 degC by tail immersion test; format: functional, organism-based
Outline: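 Male BALB/c or C57BL/6 mice, 6–8 weeks, acclimated in a holder 15 min/day for 3 days. Distal 3 cm of tail immersed at 5, 20, 40, 46 or 52 °C; flick latency recorded, cut-off 15 s. Compound i.p. in 5% DMSO/5% Tween 80/90% saline (1.25–10 mg/kg at 52 °C; 5 mg/kg across temperatures).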

[3] = biological target: T2, Potassium channel subfamily K member 2 (Homo sapiens, UniProt O95069, G275C); test: Activation of recombinant human TREK1 G275C mutant expressed in HEK293T cells assessed as increase in K+ current amplitude by whole cell voltage clamp electrophysiological analysis; format: cell-based
Outline: (§1)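 Human TREK-1 G275C expressed in HEK-293T, whole-cell ramp recordings. Tested with or without MTSET, 1 mM final, diluted from 0.5 M DMSO stock within 120 s of application. Concentration–response curves for EC50, n = 5–19; 10 μM single-point comparison by one-way ANOVA with Tukey test.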

[4] = biological target: T3, Potassium channel subfamily K member 2 (Homo sapiens) (UniProt O95069); test: Activation of recombinant human TREK1 expressed in HEK293T cells assessed as change in single channel conductance by inside-out patch electrophysiological analysis; format: cell-based
T3 sequence (whole entry): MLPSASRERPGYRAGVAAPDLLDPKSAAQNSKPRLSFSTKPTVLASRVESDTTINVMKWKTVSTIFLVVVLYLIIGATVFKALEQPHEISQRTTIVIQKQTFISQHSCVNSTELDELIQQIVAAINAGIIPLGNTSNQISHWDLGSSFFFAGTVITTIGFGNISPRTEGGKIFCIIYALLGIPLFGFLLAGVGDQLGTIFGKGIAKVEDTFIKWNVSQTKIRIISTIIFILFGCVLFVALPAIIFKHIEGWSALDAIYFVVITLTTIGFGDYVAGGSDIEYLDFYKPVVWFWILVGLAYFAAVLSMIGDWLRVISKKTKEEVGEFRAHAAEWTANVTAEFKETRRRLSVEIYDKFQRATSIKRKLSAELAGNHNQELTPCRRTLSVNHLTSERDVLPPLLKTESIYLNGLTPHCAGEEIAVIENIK
Outline: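 Inside-out patches from HEK-293T cells expressing human TREK-1 (pEGFP-N1), 10 μM compound. Conductance taken as first open-state amplitude over voltage at -60 or +60 mV.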

[5] = biological target: T2, Potassium channel subfamily K member 2; test: Activation of recombinant human TREK1 G275C mutant expressed in HEK293T cells assessed as increase in K+ current amplitude in presence of MTSET by whole cell voltage clamp electrophysiological analysis; format: cell-based; outline: as §1
[6] = tested on: T4, Potassium channel subfamily K member 2 (Homo sapiens), O95069 [I158A]; test: Activation of recombinant human TREK1 I158A mutant expressed in HEK293T cells assessed as increase in K+ current amplitude by whole cell voltage clamp electrophysiological analysis; format: cell-based
T4 sequence (whole entry): T3 sequence (whole entry) with I158A
Outline: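 Transiently transfected HEK-293T cells, whole-cell voltage clamp. Held at -60 mV, 500-ms ramp -120 to +60 mV. Pipette (mM) 140 KCl, 5 EGTA, 10 HEPES, pH 7.4; external 145 NaCl, 4 KCl, pH 7.3. Compound diluted from 10 mM DMSO stock and applied extracellularly. Current increase over control fitted to concentration–response curves for EC50.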

Mus musculus [7] = test: Analgesic activity in CFA-induced mouse model of chronic inflammatory pain assessed as reduction in mechanical allodynia at 5 mg/kg, ip measured up to 90 mins by von frey test; format: functional, organism-based
Outline: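 CFA (20 μl s.c.) injected into the left hindpaw of mice; compound given i.p. in DMSO/Tween 80/saline vehicle. Mice acclimated 3 days on a wire-mesh floor; mechanical threshold measured with von Frey filaments applied in ascending order.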

T2 sequence (O95069 whole entry G275C): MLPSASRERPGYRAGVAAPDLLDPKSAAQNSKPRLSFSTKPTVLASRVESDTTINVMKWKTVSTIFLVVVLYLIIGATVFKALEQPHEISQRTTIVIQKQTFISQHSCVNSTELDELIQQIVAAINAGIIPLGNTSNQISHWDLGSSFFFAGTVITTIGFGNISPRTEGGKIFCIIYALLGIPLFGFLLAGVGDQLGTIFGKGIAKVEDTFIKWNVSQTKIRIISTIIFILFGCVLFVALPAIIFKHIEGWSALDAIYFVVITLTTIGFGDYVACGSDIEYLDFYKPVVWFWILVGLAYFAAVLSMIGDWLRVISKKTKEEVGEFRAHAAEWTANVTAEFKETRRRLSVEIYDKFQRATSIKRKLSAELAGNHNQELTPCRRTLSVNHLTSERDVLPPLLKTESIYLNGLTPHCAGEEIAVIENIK

Activity [1]: -75 mV | EC50 [3]: 15.2 µM | Activity [4]: inactive | EC50 [5]: 18.4 µM | Activity [6]: inactive
Structure (SMILES): Cc1ccc2nc(-c3ccc(NC(=O)[C@@H]4CC[C@H](C(=O)O)C4)cc3)sc2c1
Activity (Mus musculus [2]): Dose-dependent effect | Activity (Mus musculus [7]): Active
